{"source": "ChEMBL document CHEMBL1212703", "about": "“Identification of RIP1 kinase as a specific cellular target of necrostatins” (Nat Chem Biol, 2008)", "key": {"[1]": {"tested_on": "T1, Receptor-interacting serine/threonine-protein kinase 1 (Homo sapiens), Q13546 [K45M]", "T1 sequence (whole entry)": "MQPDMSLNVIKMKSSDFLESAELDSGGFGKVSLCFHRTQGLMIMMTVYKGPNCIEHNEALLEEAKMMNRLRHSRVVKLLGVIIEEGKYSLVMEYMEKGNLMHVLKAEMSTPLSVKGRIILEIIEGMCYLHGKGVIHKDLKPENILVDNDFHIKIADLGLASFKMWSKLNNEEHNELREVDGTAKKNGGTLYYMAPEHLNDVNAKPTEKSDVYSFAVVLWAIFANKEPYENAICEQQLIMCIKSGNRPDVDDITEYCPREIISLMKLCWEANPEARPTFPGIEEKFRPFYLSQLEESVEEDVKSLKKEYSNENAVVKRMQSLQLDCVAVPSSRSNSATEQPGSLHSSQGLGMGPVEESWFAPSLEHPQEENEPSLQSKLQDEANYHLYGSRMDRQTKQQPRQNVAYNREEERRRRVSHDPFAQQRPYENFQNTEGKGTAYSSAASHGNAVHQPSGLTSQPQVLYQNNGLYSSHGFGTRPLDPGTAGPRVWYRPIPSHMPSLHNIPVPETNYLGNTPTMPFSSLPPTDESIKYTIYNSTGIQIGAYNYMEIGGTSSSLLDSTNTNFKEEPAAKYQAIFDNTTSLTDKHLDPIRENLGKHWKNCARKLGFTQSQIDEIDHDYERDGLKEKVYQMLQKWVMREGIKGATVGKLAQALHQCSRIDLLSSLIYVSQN", "test": "Inhibition of human RIP1 K45M mutant autophosphorylation expressed in HEK293T cells", "format": "cell-based", "details": "HEK-293T"}, "[2]": {"molecular_target": "T2, Receptor-interacting serine/threonine-protein kinase 1 (Homo sapiens, UniProt Q13546)", "T2 sequence (Q13546 whole entry)": "T1 sequence (whole entry) with M45K", "test": "(§1) Inhibition of endogenous RIP1 autophosphorylation in human Jurkat cells", "format": "cell-based", "how_it_was_run": "(§2)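 RIP1 immunoprecipitated from Jurkat cells and autophosphorylated in vitro across a titration of compound. Autophosphorylation quantified by phosphorimager; EC50 derived by nonlinear regression curve fitting. An aliquot of each reaction was blotted for RIP1 to check protein input.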"}, "[3]": {"tested_on": "T1, Receptor-interacting serine/threonine-protein kinase 1 (Homo sapiens), Q13546 [K45M]", "test": "Inhibition of human RIP1 K45M mutant autophosphorylation expressed in Sf9 cells"}, "[4]": {"molecular_target": "Receptor-interacting serine/threonine-protein kinase 2 (Homo sapiens) (UniProt O43353)", "sequence (O43353 whole entry)": "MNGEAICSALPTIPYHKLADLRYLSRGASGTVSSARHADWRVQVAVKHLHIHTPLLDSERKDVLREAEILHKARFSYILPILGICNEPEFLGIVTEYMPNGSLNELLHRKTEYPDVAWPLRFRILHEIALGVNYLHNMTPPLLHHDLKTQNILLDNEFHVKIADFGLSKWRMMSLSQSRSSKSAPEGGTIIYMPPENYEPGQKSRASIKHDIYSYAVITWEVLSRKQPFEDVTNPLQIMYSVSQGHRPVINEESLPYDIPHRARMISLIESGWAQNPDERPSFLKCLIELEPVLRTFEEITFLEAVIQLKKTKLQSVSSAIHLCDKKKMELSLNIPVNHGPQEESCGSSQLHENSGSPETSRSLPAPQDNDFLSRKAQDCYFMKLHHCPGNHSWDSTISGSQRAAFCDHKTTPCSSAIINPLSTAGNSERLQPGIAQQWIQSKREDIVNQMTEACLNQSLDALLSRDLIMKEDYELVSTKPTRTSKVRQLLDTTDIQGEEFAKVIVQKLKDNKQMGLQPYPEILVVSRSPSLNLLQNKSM", "test": "Inhibition of human RIP2 autophosphorylation expressed in HEK293T cells", "format": "cell-based", "details": "HEK-293T", "how_it_was_run": "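Myc-tagged RIP2 was transiently expressed in 293T cells, immunoprecipitated with anti-Myc antibody (clone 9E10), and used in an in vitro autophosphorylation kinase reaction with compound at the indicated concentrations, with DMSO as the vehicle.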"}, "[5]": {"molecular_target": "Receptor-interacting serine/threonine-protein kinase 3 (Homo sapiens) (UniProt Q9Y572)", "sequence (Q9Y572 whole entry, looked up)": "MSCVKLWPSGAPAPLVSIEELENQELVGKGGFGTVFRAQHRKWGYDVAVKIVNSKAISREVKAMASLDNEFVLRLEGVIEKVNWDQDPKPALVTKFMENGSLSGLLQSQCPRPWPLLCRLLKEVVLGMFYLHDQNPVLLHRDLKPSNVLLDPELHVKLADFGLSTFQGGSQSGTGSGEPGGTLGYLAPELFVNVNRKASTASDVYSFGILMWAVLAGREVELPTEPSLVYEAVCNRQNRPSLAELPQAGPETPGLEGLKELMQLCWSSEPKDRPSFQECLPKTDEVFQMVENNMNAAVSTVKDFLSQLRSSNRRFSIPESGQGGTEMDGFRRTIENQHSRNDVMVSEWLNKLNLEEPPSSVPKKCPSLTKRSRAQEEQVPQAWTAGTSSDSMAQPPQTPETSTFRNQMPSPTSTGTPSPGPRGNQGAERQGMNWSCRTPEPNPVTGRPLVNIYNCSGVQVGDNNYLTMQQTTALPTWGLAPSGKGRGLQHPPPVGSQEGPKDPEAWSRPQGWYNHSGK", "test": "Inhibition of human RIP3 autophosphorylation expressed in HEK293T cells", "format": "cell-based", "details": "HEK-293T"}, "[6]": {"tested_on": "Jurkat", "test": "Inhibition of cellular necroptosis in TNFalpha treated […] human Jurkat cells expressing RIP1 S161E mutant at 30 uM", "format": "functional, cell-based"}, "[7]": {"tested_on": "Jurkat", "test": "Inhibition of cellular necroptosis in TNFalpha treated […] human Jurkat cells expressing RIP1 F162E mutant at 30 uM", "format": "functional, cell-based"}, "[8]": {"molecular_target": "T3, Heat shock protein HSP90 (Homo sapiens) (UniProt P07900+P08238)", "test": "Inhibition of FITC-geldanamycin binding to HSP90 in human Jurkat cell lysates at 30 uM by fluorimetric assay", "format": "cell-free"}, "[9]": {"molecular_target": "T3, Heat shock protein HSP90 (Homo sapiens)", "test": "Inhibition of to HSP90 in FADD deficient human Jurkat cells assessed as RIP protein degradation at 30 uM by Western blot", "format": "cell-based", "how_it_was_run": "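FADD-deficient Jurkat cells exposed to 30 µM compound for 16 hr; RIP1 levels then assessed by western blot against anti-RIP1, with tubulin as loading control.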"}, "[10]": {"tested_on": "HEK-293T", "test": "Inhibition of TNF-alpha-induced NF-kappaB activation expressed in HEK293T cells at 30 uM by luciferase reporter gene assay", "format": "cell-based", "how_it_was_run": "(§3)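 293T cells, 1.2*10^6/well, cotransfected with pNFkB-Luc and pRSV-β-galactosidase control; 48 h later stimulated with 10 ng ml-1 human TNFα for 4 h with 30 µM compound. Luciferase (Bright-Glo) normalized to β-gal activity (ONPG, 30 °C, A420). Results expressed as fold over unstimulated cells; s.d. shown.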"}, "[11]": {"tested_on": "Jurkat", "test": "Inhibition of TNF-alpha-induced NF-kappaB activation expressed in FADD deficient human Jurkat cells at 30 uM by luciferase reporter gene assay", "format": "cell-based", "how_it_was_run": "(§4)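 FADD-deficient Jurkat cells carrying a lentiviral NF-kB luciferase reporter, 2*10^4 cells/well, stimulated with 10 ng ml-1 human TNFα for 4 h with 30 µM compound. Luminescence read by Bright-Glo. Values given as fold luciferase increase over unstimulated cells; s.d. shown.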"}, "[12]": {"tested_on": "T4, Receptor-interacting serine/threonine-protein kinase 1 (Homo sapiens), Q13546 [S161E]", "T4 sequence (whole entry)": "T1 sequence (whole entry) with M45K, S161E", "details": "HEK-293T, 100 uM"}, "[13]": {"tested_on": "Jurkat", "test": "Inhibition of cellular necroptosis in TNFalpha treated FADD deficient human Jurkat cells", "format": "functional, cell-based"}, "[14]": {"tested_on": "T1, Receptor-interacting serine/threonine-protein kinase 1 (Homo sapiens), Q13546 [K45M]", "test": "Inhibition of human RIP1 K45M mutant autophosphorylation expressed in FADD deficient human Jurkat cells at 10 to 30 uM", "format": "cell-based"}, "[15]": {"tested_on": "Jurkat", "test": "Inhibition of cellular necroptosis in TNFalpha treated FADD and RIP1 deficient human Jurkat cells at 30 uM", "format": "functional, cell-based"}, "[16]": {"tested_on": "T1, Receptor-interacting serine/threonine-protein kinase 1 (Homo sapiens), Q13546 [K45M]", "test": "Inhibition of human RIP1 K45M mutant autophosphorylation expressed in Sf9 cells at 10 to 30 uM"}, "[17]": {"tested_on": "HEK-293T", "test": "Inhibition of TNF-alpha-induced NF-kappaB activation expressed in HEK293T cells by luciferase reporter gene assay", "format": "cell-based", "how_it_was_run": "as §3"}, "[18]": {"tested_on": "Jurkat", "test": "Inhibition of TNF-alpha-induced NF-kappaB activation expressed in FADD deficient human Jurkat cells by luciferase reporter gene assay", "format": "cell-based", "how_it_was_run": "as §4"}, "[19]": {"molecular_target": "T5, Receptor-interacting serine/threonine-protein kinase 1 (Homo sapiens) (UniProt Q13546)", "T5 sequence (whole entry)": "T1 sequence (whole entry) with M45K", "test": "as §1", "format": "cell-based", "how_it_was_run": "as §2"}, "[20]": {"tested_on": "T4, Receptor-interacting serine/threonine-protein kinase 1 (Homo sapiens), Q13546 [S161E]", "test": "Inhibition of human RIP1 S161E mutant autophosphorylation expressed in HEK293T cells at 10 to 30 uM", "format": "cell-based", "details": "HEK-293T"}}, "note": "Residue numbers refer to the chain shown, from its start. Active and inactive are the calls of the source. The calls are words filed in the database; no cut-off is given here. Peptide text beside a SMILES is read from it. * marks the point of attachment. Cbz = O=C(OCc1ccccc1)*; CH2F = FC*", "data": [{"smiles": "CN1C(=O)C(Cc2c[nH]c3ccccc23)NC1=S", "note": "(stereo not drawn) [NECROSTATIN]", "values": [{"measurement": "inhibition", "setting": "[1]", "value": "Dose-dependent effect"}, {"measurement": "EC50", "setting": "[2]", "value": 0.182, "unit": "µM"}, {"measurement": "inhibition", "setting": "[3]", "value": "Active"}, {"measurement": "inhibition", "setting": "[4]", "value": "inactive"}, {"measurement": "inhibition", "setting": "[5]", "value": "inactive"}, {"measurement": "inhibition", "setting": "[6]", "value": "inactive"}, {"measurement": "inhibition", "setting": "[7]", "value": "inactive"}, {"measurement": "inhibition", "setting": "[8]", "value": "inactive"}, {"measurement": "inhibition", "setting": "[9]", "value": "inactive"}, {"measurement": "inhibition", "setting": "[10]", "value": "inactive"}, {"measurement": "inhibition", "setting": "[11]", "value": "inactive"}, {"measurement": "inhibition", "setting": "[12]", "value": "inactive"}]}, {"smiles": "CN1C(=O)C(Cc2c[nH]c3ccccc23)N(C)C1=S", "note": "(stereo not drawn)", "values": [{"measurement": "inhibition", "setting": "[1]", "value": "inactive"}, {"measurement": "EC50", "setting": "[13]", "value": 78, "unit": "µM"}]}, {"smiles": "COc1ccc(-n2c(SCC#N)nc3sc4c(c3c2=O)CCCC4)cc1", "values": [{"measurement": "inhibition", "setting": "[1]", "value": "Active"}, {"measurement": "inhibition", "setting": "[3]", "value": "inactive"}, {"measurement": "inhibition", "setting": "[14]", "value": "Active"}, {"measurement": "inhibition", "setting": "[8]", "value": "inactive"}, {"measurement": "inhibition", "setting": "[9]", "value": "inactive"}, {"measurement": "inhibition", "setting": "[10]", "value": "inactive"}, {"measurement": "inhibition", "setting": "[11]", "value": "inactive"}]}, {"smiles": "COc1ccc([C@H]2[C@H]3CCc4c(OC)cccc4C3=NN2C(C)=O)cc1", "values": [{"measurement": "inhibition", "setting": "[1]", "value": "inactive"}, {"measurement": "EC50", "setting": "[13]", "value": "> 100", "unit": "µM"}]}, {"smiles": "CN1C(=O)C(C)(Cc2c[nH]c3ccccc23)NC1=S", "note": "(stereo not drawn)", "values": [{"measurement": "inhibition", "setting": "[1]", "value": "inactive"}, {"measurement": "EC50", "setting": "[13]", "value": "> 100", "unit": "µM"}]}, {"smiles": "CN1C(=O)NC(Cc2c[nH]c3ccccc23)C1=O", "note": "(stereo not drawn)", "values": [{"measurement": "inhibition", "setting": "[1]", "value": "Active"}]}, {"smiles": "C[C@@H]1C[C@@H]([C@H](O)CC2CC(=O)NC(=O)C2)C(=O)[C@@H](C)C1", "values": [{"measurement": "inhibition", "setting": "[15]", "value": "inactive"}]}, {"smiles": "CN1CC(Cc2c[nH]c3c(Cl)cccc23)NC1=O", "note": "(stereo not drawn)", "values": [{"measurement": "EC50", "setting": "[13]", "value": "> 100", "unit": "µM"}]}, {"smiles": "COC1=C2C[C@@H](C)C[C@H](OC)[C@H](O)[C@@H](C)/C=C(\\C)[C@H](OC(N)=O)[C@@H](OC)/C=C\\C=C(/C)C(=O)NC(=CC1=O)C2=O", "values": [{"measurement": "inhibition", "setting": "[14]", "value": "inactive"}, {"measurement": "inhibition", "setting": "[16]", "value": "inactive"}, {"measurement": "inhibition", "setting": "[17]", "value": "Active"}, {"measurement": "inhibition", "setting": "[18]", "value": "Active"}]}, {"smiles": "COC(=O)C[C@H](NC(=O)[C@H](C)NC(=O)[C@@H](NC(=O)OCc1ccccc1)C(C)C)C(=O)CF", "note": "(Cbz-Val-Ala-Asp(OMe)-CH2F)", "values": [{"measurement": "inhibition", "setting": "[15]", "value": "inactive"}]}, {"smiles": "N#CCSc1nc2sc3c(c2c(=O)n1-c1ccccc1)CCCC3", "values": [{"measurement": "inhibition", "setting": "[1]", "value": "inactive"}, {"measurement": "EC50", "setting": "[13]", "value": "> 100", "unit": "µM"}]}, {"smiles": "O=C1NC(=S)NC1Cc1c[nH]c2ccccc12", "note": "(stereo not drawn)", "values": [{"measurement": "inhibition", "setting": "[1]", "value": "inactive"}, {"measurement": "inhibition", "setting": "[19]", "value": "inactive"}, {"measurement": "EC50", "setting": "[13]", "value": "> 100", "unit": "µM"}, {"measurement": "inhibition", "setting": "[3]", "value": "inactive"}]}, {"smiles": "COc1ccc([C@H]2[C@H]3CCc4ccccc4C3=NN2C(C)=O)cc1", "values": [{"measurement": "inhibition", "setting": "[1]", "value": "Active"}, {"measurement": "EC50", "setting": "[13]", "value": 0.29, "unit": "µM"}, {"measurement": "inhibition", "setting": "[3]", "value": "Active"}, {"measurement": "inhibition", "setting": "[6]", "value": "Active"}, {"measurement": "inhibition", "setting": "[14]", "value": "Active"}, {"measurement": "inhibition", "setting": "[20]", "value": "Active"}, {"measurement": "inhibition", "setting": "[8]", "value": "inactive"}, {"measurement": "inhibition", "setting": "[9]", "value": "inactive"}, {"measurement": "inhibition", "setting": "[10]", "value": "inactive"}, {"measurement": "inhibition", "setting": "[11]", "value": "inactive"}]}, {"smiles": "CN1C(=O)C(Cc2c[nH]c3c(Cl)cccc23)NC1=S", "note": "(stereo not drawn)", "values": [{"measurement": "inhibition", "setting": "[1]", "value": "Active"}]}, {"smiles": "O=[N+]([O-])c1ccc(-c2nc(-c3ccc(F)cc3)c(-c3ccncc3)[nH]2)cc1", "values": [{"measurement": "inhibition", "setting": "[4]", "value": "Active"}]}, {"smiles": "CN1C(=O)C(Cc2cn(C)c3ccccc23)NC1=S", "note": "(stereo not drawn)", "values": [{"measurement": "inhibition", "setting": "[1]", "value": "inactive"}, {"measurement": "EC50", "setting": "[13]", "value": 33, "unit": "µM"}]}]}
